Results taken from ChEMBL document CHEMBL3616437, “Thiazole compounds with activity against Cryptococcus gattii and Cryptococcus neoformans in vitro” (Eur J Med Chem, 2015).
In brackets after ≈: the same amount, converted by molar mass.

Key:
[1] = test system: Cryptococcus gattii species complex; experiment: Antifungal activity against Cryptococcus gattii 23/10993 after 48 to 72 hrs by broth microdilution method; assay type: functional, Cryptococcus bacillisporus
Summary of the method: (§1)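 CLSI M27-A3 broth microdilution in RPMI with L-glutamine, buffered to pH 7.0 with 0.165 M MOPS. Colonies grown twice on SDA, 48 h at 35°C. Inoculum set to 70% transmittance at 530 nm, then diluted to 1-5 x10^3 cells/mL. Test agents dissolved in DMSO, serially diluted, tested at 0.1 to 62.5 µM. Plates held at 35°C for 48-72 h. MIC is the lowest concentration giving an optically clear well, read visually against drug-free growth controls.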

Cryptococcus neoformans [2] = experiment: Antifungal activity against Cryptococcus neoformans VM-MCMMPI after 48 to 72 hrs by broth microdilution method; assay type: functional
Summary of the method: (§2)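 CLSI M27-A3 broth microdilution. Isolates subcultured twice on SDA, 48 h at 35°C. Saline suspension adjusted to 70% transmittance at 530 nm, then diluted to 1-5 x10^3 cells/mL in RPMI with L-glutamine, 0.165 M MOPS, pH 7.0. Compounds in DMSO, tested at […]. 35°C for 48-72 h. MIC read visually as the lowest concentration giving an optically clear well.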

[3] = test system: Cryptococcus gattii species complex; experiment: Antifungal activity against Cryptococcus gattii L27/01 after 48 to 72 hrs by broth microdilution method; assay type: functional, Cryptococcus bacillisporus; summary of the method: as §1
[4] = test system: Cryptococcus gattii species complex; experiment: Antifungal activity against Cryptococcus gattii LMM818 after 48 to 72 hrs by broth microdilution method; assay type: functional, Cryptococcus bacillisporus; summary of the method: as §1
[5] = test system: Cryptococcus gattii species complex; experiment: Antifungal activity against Cryptococcus gattii L28/02 after 48 to 72 hrs by broth microdilution method; assay type: functional, Cryptococcus bacillisporus; summary of the method: as §1
[6] = test system: Cryptococcus gattii species complex; experiment: Antifungal activity against Cryptococcus gattii 547/OTTI-97-PI-10 after 48 to 72 hrs by broth microdilution method; assay type: functional, Cryptococcus bacillisporus; summary of the method: as §1
[7] = test system: Cryptococcus gattii species complex; experiment: Antifungal activity against Cryptococcus gattii 135L/03 after 48 to 72 hrs by broth microdilution method; assay type: functional, Cryptococcus bacillisporus; summary of the method: as §1
Cryptococcus neoformans [8] = experiment: Antifungal activity against Cryptococcus neoformans 28JF after 48 to 72 hrs by broth microdilution method; assay type: functional; summary of the method: as §2
Cryptococcus neoformans [9] = experiment: Antifungal activity against Cryptococcus neoformans ATCC 24067 after 48 to 72 hrs by broth microdilution method; assay type: functional; summary of the method: as §2
[10] = Cytotoxicity against C57BL/6 mouse peritoneal macrophages assessed as cell viability measured after 48 hrs by MTT assay; assay type: cell-based; conditions: C57BL/6, Peritoneal macrophage cell
Summary of the method: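 Thioglycollate-elicited peritoneal macrophages from male C57BL/6 mice, 6–8 weeks old, in RPMI with 10% FBS. Seeded 1 x 10^5 cells/well, pre-incubated 24 h at 37°C. Exposed 48 h at 37°C, 5% CO2, to eight nonserial dilutions from 100 to 0.0128 µM, with 0.5% DMSO control. MTT read-out, % inhibition versus DMSO control. IC50 reported as median with 95% CI. Triplicate, two independent experiments.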

[11] = test system: Cryptococcus gattii species complex; experiment: Antifungal activity against Cryptococcus gattii ICB181 after 48 to 72 hrs by broth microdilution method; assay type: functional, Cryptococcus bacillisporus; summary of the method: as §1
Cryptococcus neoformans [12] = experiment: Antifungal activity against Cryptococcus neoformans 5396 after 48 to 72 hrs by broth microdilution method; assay type: functional; summary of the method: as §2
[13] = Selectivity index, ratio of IC50 for C57BL/6 mouse peritoneal macrophages to MIC for Cryptococcus neoformans ATCC 24067
Summary of the method: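 SI = IC50/MIC. Thioglycollate-elicited peritoneal macrophages from C57BL/6 mice are seeded at 1 x 10^5/well. They are exposed for 48 h at 37°C to eight concentrations from 100 to 0.0128 µM. Viability read by MTT versus 0.5% DMSO control, triplicate in two experiments.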

[14] = test system: Cryptococcus gattii species complex; experiment: Antifungal activity against Cryptococcus gattii L24/01 after 48 to 72 hrs by broth microdilution method; assay type: functional, Cryptococcus bacillisporus; summary of the method: as §1
[15] = test system: Cryptococcus bacillisporus; experiment: Antifungal activity against Cryptococcus gattii ATCC 32608 after 48 to 72 hrs by broth microdilution method; assay type: functional; summary of the method: as §1
Cryptococcus neoformans [16] = experiment: Antifungal activity against Cryptococcus neoformans F10 after 48 to 72 hrs by broth microdilution method; assay type: functional; summary of the method: as §2
[17] = test system: Cryptococcus gattii species complex; experiment: Antifungal activity against Cryptococcus gattii 196L/03 after 48 to 72 hrs by broth microdilution method; assay type: functional, Cryptococcus bacillisporus; summary of the method: as §1
Cryptococcus neoformans [18] = experiment: Antifungal activity against Cryptococcus neoformans ATCC 28957 after 48 to 72 hrs by broth microdilution method; assay type: functional; summary of the method: as §2
Cryptococcus neoformans [19] = experiment: Antifungal activity against Cryptococcus neoformans LMM820 after 48 to 72 hrs by broth microdilution method; assay type: functional; summary of the method: as §2
[20] = test system: Cryptococcus gattii species complex; experiment: Antifungal activity against Cryptococcus gattii 1913ER after 48 to 72 hrs by broth microdilution method; assay type: functional, Cryptococcus bacillisporus; summary of the method: as §1
Cryptococcus neoformans [21] = experiment: Antifungal activity against Cryptococcus neoformans WP after 48 to 72 hrs by broth microdilution method; assay type: functional; summary of the method: as §2
Cryptococcus neoformans [22] = experiment: Antifungal activity against Cryptococcus neoformans 27JF after 48 to 72 hrs by broth microdilution method; assay type: functional; summary of the method: as §2
Cryptococcus neoformans [23] = experiment: Antifungal activity against Cryptococcus neoformans ATCC 62066 after 48 to 72 hrs by broth microdilution method; assay type: functional
Cryptococcus neoformans [24] = experiment: Antifungal activity against Cryptococcus neoformans CN31 after 48 to 72 hrs by broth microdilution method; assay type: functional; summary of the method: as §2
[25] = Selectivity index, ratio of IC50 for African green monkey Vero cells to MIC for Cryptococcus neoformans ATCC 24067; assay type: toxicity, cell-based
Cryptococcus neoformans [26] = experiment: Antifungal activity against Cryptococcus neoformans 96806 after 48 to 72 hrs by broth microdilution method; assay type: functional; summary of the method: as §2
Vero = experiment: Cytotoxicity against African green monkey Vero cells assessed as cell viability measured after 48 hrs by MTT assay; assay type: cell-based; conditions: Chlorocebus sabaeus
Summary of the method: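 VERO cells in D-MEM with 5% FBS, used up to 20 passages. Seeded 1 x 10^4 cells/well, pre-incubated 24 h at 37°C. Exposed 48 h at 37°C, 5% CO2, to eight nonserial dilutions from 100 to 0.0128 µM, with 0.5% DMSO control. MTT reduction read-out, corrected for background and blank. IC50 reported as median with 95% CI. Triplicate, two independent experiments.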

OC(Cn1cncn1)(Cn1cncn1)c1ccc(F)cc1F [FLUCONAZOLE]
MFC [1]: > 62.5 µM
MIC [1]: 13 µM (≈ 3.98 µg/mL)
MFC (Cryptococcus neoformans [2]): 15.6 µM (≈ 4.78 µg/mL)
MIC (Cryptococcus neoformans [2]): 11.7 µM (≈ 3.58 µg/mL)
MFC [3]: > 62.5 µM
MIC [3]: 41.7 µM (≈ 12.8 µg/mL)
MFC [4]: > 62.5 µM
MIC [4]: 20.8 µM (≈ 6.37 µg/mL)
MFC [5]: > 62.5 µM
MIC [5]: 26 µM (≈ 7.96 µg/mL)
MFC [6]: > 62.5 µM
MIC [6]: 13 µM (≈ 3.98 µg/mL)
MFC [7]: 31.3 µM (≈ 9.59 µg/mL)
MIC [7]: 7.8 µM (≈ 2.39 µg/mL)
MFC (Cryptococcus neoformans [8]): > 62.6 µM
MIC (Cryptococcus neoformans [8]): 7.8 µM (≈ 2.39 µg/mL)
MIC (Cryptococcus neoformans [9]): 7.8 µM (≈ 2.39 µg/mL)
IC50 [10]: > 100 µM
MFC [11]: 62.5 µM (≈ 19.1 µg/mL)
MIC [11]: 10.4 µM (≈ 3.19 µg/mL)
MFC (Cryptococcus neoformans [12]): 62.5 µM (≈ 19.1 µg/mL)
MIC (Cryptococcus neoformans [12]): 23.4 µM (≈ 7.17 µg/mL)
Ratio [13]: 15.74
MFC [14]: > 62.5 µM
MIC [14]: 13 µM (≈ 3.98 µg/mL)
MFC [15]: 62.5 µM (≈ 19.1 µg/mL)
MIC [15]: 13 µM (≈ 3.98 µg/mL)
MFC (Cryptococcus neoformans [16]): > 62.5 µM
MIC (Cryptococcus neoformans [16]): 10.4 µM (≈ 3.19 µg/mL)
MFC [17]: > 62.5 µM
MIC [17]: 26 µM (≈ 7.96 µg/mL)
MFC (Cryptococcus neoformans [18]): 62.5 µM (≈ 19.1 µg/mL)
MIC (Cryptococcus neoformans [18]): 3.2 µM (≈ 0.98 µg/mL)
MFC (Cryptococcus neoformans [19]): 62.5 µM (≈ 19.1 µg/mL)
MIC (Cryptococcus neoformans [19]): 13 µM (≈ 3.98 µg/mL)
MFC [20]: > 62.5 µM
MIC [20]: 13 µM (≈ 3.98 µg/mL)
MFC (Cryptococcus neoformans [21]): > 62.5 µM
MIC (Cryptococcus neoformans [21]): 15.6 µM (≈ 4.78 µg/mL)
MFC (Cryptococcus neoformans [22]): > 62.5 µM
MIC (Cryptococcus neoformans [22]): 10.4 µM (≈ 3.19 µg/mL)
MFC (Cryptococcus neoformans [23]): > 62.5 µM
MIC (Cryptococcus neoformans [23]): 13 µM (≈ 3.98 µg/mL)
MFC (Cryptococcus neoformans [24]): 31.2 µM (≈ 9.57 µg/mL)
MIC (Cryptococcus neoformans [24]): 6.5 µM (≈ 1.99 µg/mL)
selectivity ratio [25]: 15.7
MFC (Cryptococcus neoformans [26]): > 62.5 µM
MIC (Cryptococcus neoformans [26]): 31.2 µM (≈ 9.56 µg/mL)
IC50 (Vero): > 100 µM
